Test results as given in ChEMBL document CHEMBL1667754, “Synthesis and biological activity of pyrazolothienotetrahydroisoquinoline and [1,2,4]triazolo[3,4-a]thienotetrahydroisoquinoline derivatives” (2011).

Tests used:
[1] = tested on: Aspergillus flavus; experiment: Antifungal activity against Aspergillus flavus at 2% by disc diffusion assay
[2] = tested on: Scopulariopsis brevicaulis; experiment: Antifungal activity against Scopulariopsis brevicaulis at 2% by disc diffusion assay
[3] = tested on: Staphylococcus aureus; experiment: Antibacterial activity against Staphylococcus aureus at 200 ug/disc by disc diffusion assay
[4] = tested on: Escherichia coli; experiment: Antibacterial activity against Escherichia coli at 50 uL/well by well diffusion assay; type: functional
Outline: (§1)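 Bauer-type diffusion assay. Test compounds were at 2% in DMSO. The read-out was the diameter (mm) of the inhibition zone, with chloramphenicol as the reference agent.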

[5] = tested on: Fusarium oxysporum; experiment: Antifungal activity against Fusarium oxysporum at 2% by disc diffusion assay
[6] = tested on: Trichophyton rubrum; experiment: Antifungal activity against Trichophyton rubrum at 50 uL/well by well diffusion assay; type: functional
Outline: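 Agar discs (10 mm) carrying spores and hyphae were shaken in sterile distilled water. 1 mL of the spore suspension was plated and mixed with 15 mL molten SDA, then left to set. Compounds were at 2% in DMSO, applied per Bauer's diffusion method. The read-out was the inhibition zone (mm).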

[7] = tested on: Serratia marcescens; experiment: Antibacterial activity against Serratia marcescens at 200 ug/disc by disc diffusion assay
[8] = tested on: Aspergillus niger; experiment: Antifungal activity against Aspergillus niger at 2% by disc diffusion assay
[9] = tested on: Bacillus cereus; experiment: Antibacterial activity against Bacillus cereus at 200 ug/disc by disc diffusion assay
[10] = tested on: Micrococcus luteus; experiment: Antibacterial activity against Micrococcus luteus at 50 uL/well by well diffusion assay; type: functional
Outline: as §1

[11] = tested on: Pseudomonas aeruginosa; experiment: Antibacterial activity against Pseudomonas aeruginosa at 200 ug/disc by disc diffusion assay
[12] = tested on: Candida albicans; experiment: Antifungal activity against Candida albicans at 200 ug/disc by disc diffusion assay
[13] = tested on: Geotrichum candidum; experiment: Antifungal activity against Geotrichum candidum at 2% by disc diffusion assay

| Compound | diameter of the inhibition zone (DIZ) [1] | diameter of the inhibition zone (DIZ) [2] | diameter of the inhibition zone (DIZ) [3] | diameter of the inhibition zone (DIZ) [4] | diameter of the inhibition zone (DIZ) [5] | diameter of the inhibition zone (DIZ) [6] | diameter of the inhibition zone (DIZ) [7] | diameter of the inhibition zone (DIZ) [8] | diameter of the inhibition zone (DIZ) [9] | diameter of the inhibition zone (DIZ) [10] | diameter of the inhibition zone (DIZ) [11] | diameter of the inhibition zone (DIZ) [12] | diameter of the inhibition zone (DIZ) [13] |
| --- | --- | --- | --- | --- | --- | --- | --- | --- | --- | --- | --- | --- | --- |
| N#Cc1c2c(c(NN)[nH]c1=S)CCCC2 | 10 mm | 0 mm | 11 mm | 14 mm | 13 mm | 17 mm | 0 mm | 12 mm | 20 mm | 14 mm | 0 mm | 12 mm | 0 mm |
| N#Cc1c2c(c3[nH]ncn3c1=S)CCCC2 | 0 mm | 0 mm | 8 mm | 10 mm | 0 mm | 0 mm | 10 mm | 0 mm | 15 mm | 12 mm | 0 mm | 10 mm | 0 mm |
| Cc1cc(C)n(-c2[nH]c(=S)c(C#N)c3c2CCCC3)n1 | 0 mm | 0 mm | 8 mm | 0 mm | 0 mm | 0 mm | 0 mm | 0 mm | 16 mm | 0 mm | 0 mm | 0 mm | 0 mm |
| N#Cc1c2c(c(-n3[nH]c(=O)cc3N)[nH]c1=S)CCCC2 | 0 mm | 0 mm | 0 mm | 0 mm | 0 mm | 0 mm | 0 mm | 0 mm | 9 mm | 10 mm | 0 mm | 0 mm | 8 mm |
| N#Cc1c2c(c(N3N=C(c4ccccc4)CC3=O)[nH]c1=S)CCCC2 | 0 mm | 0 mm | 0 mm | 13 mm | 0 mm | 14 mm | 0 mm | 0 mm | 0 mm | 0 mm | 0 mm | 0 mm | 0 mm |
| N#CCSc1c(C#N)c2c(c3nncn13)CCCC2 | 0 mm | 0 mm | 10 mm | 8 mm | 0 mm | 0 mm | 12 mm | 0 mm | 12 mm | 11 mm | 0 mm | 0 mm | 0 mm |
| N#Cc1sc2c(c1N)c1c(c3nncn32)CCCC1 | 0 mm | 0 mm | 9 mm | 0 mm | 0 mm | 0 mm | 11 mm | 0 mm | 11 mm | 0 mm | 0 mm | 0 mm | 0 mm |
| CCOC(=O)CSc1c(C#N)c2c(c3nncn13)CCCC2 | 0 mm | 0 mm | 0 mm | 0 mm | 0 mm | 0 mm | 0 mm | 0 mm | 11 mm | 10 mm | 0 mm | 0 mm | 0 mm |
| CCOC(=O)c1sc2c(c1N)c1c(c3nncn32)CCCC1 | 8 mm | 0 mm | 10 mm | 11 mm | 0 mm | 0 mm | 10 mm | 0 mm | 8 mm | 0 mm | 0 mm | 10 mm | 0 mm |
| N#Cc1c2c(c3nncn3c1SCC(N)=O)CCCC2 | 0 mm | 0 mm | 8 mm | 12 mm | 0 mm | 0 mm | 0 mm | 0 mm | 13 mm | 0 mm | 0 mm | 0 mm | 0 mm |
| N#Cc1c(SCC(=O)c2ccccc2)nc(NN)c2c1CCCC2 | 0 mm | 0 mm | 10 mm | 0 mm | 0 mm | 12 mm | 0 mm | 0 mm | 0 mm | 0 mm | 0 mm | 0 mm | 12 mm |
| Cc1cc(C)n(-c2nc(SCC(=O)c3ccccc3)c(C#N)c3c2CCCC3)n1 | 0 mm | 0 mm | 10 mm | 0 mm | 0 mm | 0 mm | 0 mm | 0 mm | 0 mm | 0 mm | 0 mm | 0 mm | 0 mm |
